Test results: ChEMBL document CHEMBL1145751, “Discovery of (aryloxopropenyl)pyrrolyl hydroxyamides as selective inhibitors of class IIa histone deacetylase homologue HD1-A” (J Med Chem, 2003)
Non-standard residues stand in square brackets, D forms with d. Residues, ends and D or L forms follow the SMILES beside them. ξ: configuration not given here. Aoe(9ξ) = N[C@@H](CCCCCC(=O)C1CO1)C(=O)O; dPip = O=C(O)[C@H]1CCCCN1

Key:
Histone deacetylase HD2 = biological target: T1, Histone deacetylase HD2 (Zea mays, UniProt Q94F81); experiment: Tested for maize Histone deacetylase 2 inhibitory activity
T1 sequence (Q94F81 whole entry): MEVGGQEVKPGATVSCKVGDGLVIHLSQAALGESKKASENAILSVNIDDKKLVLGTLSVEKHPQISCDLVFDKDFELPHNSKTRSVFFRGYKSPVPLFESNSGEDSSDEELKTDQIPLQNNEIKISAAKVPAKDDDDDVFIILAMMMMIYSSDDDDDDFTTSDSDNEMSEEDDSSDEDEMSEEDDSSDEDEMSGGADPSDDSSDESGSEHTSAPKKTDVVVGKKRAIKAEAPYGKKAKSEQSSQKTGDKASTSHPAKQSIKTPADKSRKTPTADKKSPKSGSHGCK
Method in brief: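 Purified maize HD2 enzyme was incubated with compounds and [³H]-acetate pre-labeled chicken reticulocyte histones (added from a 4 mg/mL stock) for 30 min at 30 °C. The reaction was stopped with HCl/acetate, and released [³H]-acetate was extracted into ethyl acetate. The upper phase was counted by liquid scintillation. IC50 is the mean of at least three separate experiments.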

[1] = Inhibitory activity against maize Histone deacetylase 1-B; set-up: species or system Zea mays
[2] = Inhibitory activity afgainst maize Histone deacetylase 1-A; set-up: species or system Zea mays
[3] = Fold selectivity for classIIa HDAC
[4] = biological target: T2, Protein deacetylase HDAC6 (Homo sapiens, UniProt Q9UBN7); experiment: (§1) Tested for inhibition of Histone deacetylase 6 induced acetylated tubulin in mammalian cells.; format: cell-based
T2 sequence (Q9UBN7 whole entry): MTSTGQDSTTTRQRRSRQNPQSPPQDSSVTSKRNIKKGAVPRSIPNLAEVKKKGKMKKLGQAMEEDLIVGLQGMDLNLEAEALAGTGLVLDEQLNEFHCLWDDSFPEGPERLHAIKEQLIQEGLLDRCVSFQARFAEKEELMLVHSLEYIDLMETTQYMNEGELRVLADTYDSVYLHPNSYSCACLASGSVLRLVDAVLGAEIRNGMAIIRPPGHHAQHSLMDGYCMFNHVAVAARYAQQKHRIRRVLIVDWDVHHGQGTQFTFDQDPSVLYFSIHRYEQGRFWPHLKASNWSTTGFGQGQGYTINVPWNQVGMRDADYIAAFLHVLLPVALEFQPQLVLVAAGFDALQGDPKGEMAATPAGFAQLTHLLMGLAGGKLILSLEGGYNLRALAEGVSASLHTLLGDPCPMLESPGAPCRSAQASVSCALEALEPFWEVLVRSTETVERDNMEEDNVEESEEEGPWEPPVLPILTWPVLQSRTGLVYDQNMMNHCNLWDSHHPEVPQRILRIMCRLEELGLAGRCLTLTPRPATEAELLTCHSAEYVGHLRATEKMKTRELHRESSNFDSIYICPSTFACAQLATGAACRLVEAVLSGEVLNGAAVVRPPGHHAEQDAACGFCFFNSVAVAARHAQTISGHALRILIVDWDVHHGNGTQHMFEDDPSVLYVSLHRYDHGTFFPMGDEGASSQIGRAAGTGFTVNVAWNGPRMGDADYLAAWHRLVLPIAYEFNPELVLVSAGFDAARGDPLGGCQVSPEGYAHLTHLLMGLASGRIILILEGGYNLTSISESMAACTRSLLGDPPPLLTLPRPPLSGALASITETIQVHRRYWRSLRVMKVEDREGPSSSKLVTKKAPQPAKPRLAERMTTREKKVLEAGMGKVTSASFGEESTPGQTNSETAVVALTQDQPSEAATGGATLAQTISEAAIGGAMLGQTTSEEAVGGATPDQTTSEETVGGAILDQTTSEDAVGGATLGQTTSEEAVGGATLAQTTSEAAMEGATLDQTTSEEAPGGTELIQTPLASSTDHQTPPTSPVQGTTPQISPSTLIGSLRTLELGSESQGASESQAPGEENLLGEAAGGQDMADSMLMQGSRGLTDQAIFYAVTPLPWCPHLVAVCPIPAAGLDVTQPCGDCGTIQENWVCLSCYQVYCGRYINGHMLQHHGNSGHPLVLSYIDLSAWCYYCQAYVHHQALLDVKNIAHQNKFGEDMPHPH

Histone deacetylase 4 = Histone deacetylase 4 (Homo sapiens, UniProt P56524); experiment: Inhibition of Histone deacetylase 4 in mammalian cells.; format: cell-based
Sequence of Histone deacetylase 4 (P56524 whole entry): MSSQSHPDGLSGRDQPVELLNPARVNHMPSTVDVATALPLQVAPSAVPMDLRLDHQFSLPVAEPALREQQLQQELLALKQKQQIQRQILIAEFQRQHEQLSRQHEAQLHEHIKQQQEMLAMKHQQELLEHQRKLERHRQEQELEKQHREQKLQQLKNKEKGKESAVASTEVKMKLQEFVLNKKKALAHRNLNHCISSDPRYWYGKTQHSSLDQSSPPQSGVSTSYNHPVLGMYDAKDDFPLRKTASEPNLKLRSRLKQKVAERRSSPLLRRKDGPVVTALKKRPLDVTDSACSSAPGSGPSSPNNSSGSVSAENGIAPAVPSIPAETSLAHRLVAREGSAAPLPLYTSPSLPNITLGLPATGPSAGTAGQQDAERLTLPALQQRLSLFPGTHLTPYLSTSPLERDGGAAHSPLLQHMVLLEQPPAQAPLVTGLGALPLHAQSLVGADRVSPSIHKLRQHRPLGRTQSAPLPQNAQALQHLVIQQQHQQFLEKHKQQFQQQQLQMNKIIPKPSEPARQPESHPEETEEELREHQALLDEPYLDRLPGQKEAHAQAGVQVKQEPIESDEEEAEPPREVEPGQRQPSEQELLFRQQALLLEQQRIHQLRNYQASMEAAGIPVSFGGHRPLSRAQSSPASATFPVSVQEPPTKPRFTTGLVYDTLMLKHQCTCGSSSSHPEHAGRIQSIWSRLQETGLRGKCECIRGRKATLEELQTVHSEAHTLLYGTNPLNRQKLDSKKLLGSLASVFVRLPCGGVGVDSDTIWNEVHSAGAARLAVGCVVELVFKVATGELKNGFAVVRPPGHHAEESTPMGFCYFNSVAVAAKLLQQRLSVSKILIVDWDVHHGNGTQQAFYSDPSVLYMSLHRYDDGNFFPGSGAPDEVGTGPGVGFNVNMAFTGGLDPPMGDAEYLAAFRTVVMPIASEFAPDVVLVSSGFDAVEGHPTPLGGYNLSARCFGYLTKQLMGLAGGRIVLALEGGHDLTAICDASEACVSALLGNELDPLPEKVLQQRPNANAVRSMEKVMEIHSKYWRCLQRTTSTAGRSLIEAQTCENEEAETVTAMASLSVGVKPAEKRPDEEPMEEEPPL

Histone deacetylase 1 [5] = biological target: T3, Histone deacetylase 1 (Homo sapiens, UniProt Q13547); experiment: Inhibition of Histone deacetylase 1 induced acetylated histone in mammalian cells.; format: cell-based
T3 sequence (Q13547 whole entry): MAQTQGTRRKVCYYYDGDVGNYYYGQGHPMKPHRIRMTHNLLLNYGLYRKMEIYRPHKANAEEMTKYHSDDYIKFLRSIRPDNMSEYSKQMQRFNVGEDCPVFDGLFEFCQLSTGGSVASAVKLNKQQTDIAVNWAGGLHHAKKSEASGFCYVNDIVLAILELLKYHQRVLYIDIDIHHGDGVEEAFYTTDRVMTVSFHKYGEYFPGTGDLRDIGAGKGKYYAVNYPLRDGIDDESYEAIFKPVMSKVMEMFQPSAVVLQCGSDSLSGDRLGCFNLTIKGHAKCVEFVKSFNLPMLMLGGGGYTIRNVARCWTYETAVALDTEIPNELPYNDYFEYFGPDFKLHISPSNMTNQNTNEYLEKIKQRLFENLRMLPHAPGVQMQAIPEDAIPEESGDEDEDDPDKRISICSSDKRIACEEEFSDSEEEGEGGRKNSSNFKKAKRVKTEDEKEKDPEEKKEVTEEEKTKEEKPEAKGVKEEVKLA

[6] = as §1; format: cell-based
[7] = Inhibition of Histone deacetylase 4 in mammalian cells; format: cell-based
Histone deacetylase 1 [8] = biological target: T3, Histone deacetylase 1; experiment: Inhibition of Histone deacetylase 1 induced acetylated histone in mammalian cells; format: cell-based

## Cc1ccc(C(=O)/C=C/c2cc(/C=C/C(=O)NO)n(C)c2)cc1
Histone deacetylase HD2
  IC50: 10200 nM
[1]
  IC50: 4800 nM
[2]
  IC50: 500 nM
[3]
  Fold selectivity: 10

## Cn1cc(/C=C/C(=O)c2cccc(Cl)c2)cc1/C=C/C(=O)NO
Histone deacetylase HD2
  IC50: 24200 nM
[1]
  IC50: 31400 nM
[2]
  IC50: 400 nM
[3]
  Fold selectivity: 78

## Cn1cc(/C=C/C(=O)c2ccccc2Cl)cc1/C=C/C(=O)NO
Histone deacetylase HD2
  IC50: 5200 nM
[1]
  IC50: 1600 nM
[2]
  IC50: 50 nM
[3]
  Fold selectivity: 32

## C[C@@H]1NC(=O)[C@H](CCCCCC(=O)C2CO2)NC(=O)[C@H]2CCCN2C(=O)[C@H](C)NC1=O (some centres undefined)
[4]
  EC50: 360000 nM
Histone deacetylase 4
  IC50: 0.3 nM
Histone deacetylase 1 [5]
  EC50: 110 nM

## Cc1cccc(C(=O)/C=C/c2cc(/C=C/C(=O)NO)n(C)c2)c1
Histone deacetylase HD2
  IC50: 7900 nM
[1]
  IC50: 2500 nM
[2]
  IC50: 200 nM
[3]
  Fold selectivity: 12

## C[C@@H]1NC(=O)[C@H](CCCCCC(=O)NO)NC(=O)[C@H]2CCCN2C(=O)[C@H](C)NC1=O
[4]
  EC50: 19000 nM
Histone deacetylase 4
  IC50: 2.7 nM
Histone deacetylase 1 [5]
  EC50: 1900 nM

## C/C=C1\NC(=O)[C@H]2CSSCC/C=C/[C@H](CC(=O)N[C@H](C(C)C)C(=O)N2)OC(=O)[C@H](C(C)C)NC1=O [ROMIDEPSIN]
Histone deacetylase 1 [5]
  EC50: 36000 nM

## Cn1cc(/C=C/C(=O)c2ccccc2)cc1/C=C/C(=O)NO
Histone deacetylase HD2
  IC50: 280 nM
[1]
  IC50: 300 nM
[2]
  IC50: 200 nM

## Cc1ccccc1C(=O)/C=C/c1cc(/C=C/C(=O)NO)n(C)c1
Histone deacetylase HD2
  IC50: 270 nM
[1]
  IC50: 400 nM
[2]
  IC50: 60 nM
[3]
  Fold selectivity: 7

## CC(/C=C/C(=O)NO)=C\[C@@H](C)C(=O)c1ccc(N(C)C)cc1 [TRICHOSTATIN]
[1]
  IC50: 0.4 nM
[6]
  EC50: 8600 nM
[2]
  IC50: 0.8 nM
[7]
  IC50: 38 nM

## O=C(CCCCC[C@@H]1NC(=O)[C@H]2CCCCN2C(=O)[C@H](Cc2ccccc2)NC(=O)[C@H](Cc2ccccc2)NC1=O)C1CO1 (some centres undefined) [TRAPOXIN A] (cyclo(FF[dPip][Aoe(9ξ)]))
[4]
  EC50: 524000 nM
Histone deacetylase 1 [8]
  EC50: 820 nM

## Cn1cc(/C=C/C(=O)c2ccc(Cl)cc2)cc1/C=C/C(=O)NO
Histone deacetylase HD2
  IC50: 25200 nM
[1]
  IC50: 29400 nM
[2]
  IC50: 18600 nM
